Measurements from ChEMBL document CHEMBL1649361, “Pyridone and tetramic acid alkaloids from the spider pathogenic fungus Torrubiella sp. BCC 2165” (J Nat Prod, 2010).
Active and inactive are the calls of the source. No cut-off for these calls is given here.

Assays:
NCI-H187 = assay: Cytotoxicity against human NCI-H187 cells by resazurin microplate assay; type: functional, cell-based
How it was run: (§1)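 Resazurin microplate assay on human cancer lines: KB (oral epidermoid carcinoma), MCF-7 (breast cancer) and NCI-H187 (small-cell lung cancer). IC50 values were read from the assay, with doxorubicin hydrochloride as the reference standard.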

KB [1] = assay: Cytotoxicity against human KB cells by resazurin microplate assay; type: functional, cell-based; how it was run: as §1
MCF7 [2] = assay: Cytotoxicity against human MCF7 cells by resazurin microplate assay; type: functional, cell-based; how it was run: as §1
Plasmodium falciparum = assay: Antimalarial activity against multidrug-resistant Plasmodium falciparum K1 by microculture radioisotope technique; type: functional, organism-based
[3] = test system: Mycobacterium tuberculosis; assay: Antimycobacterial activity against Mycobacterium tuberculosis H37Ra by GFPMA assay; type: functional, organism-based
MCF7 [4] = assay: Cytotoxicity against human MCF7 cells at 50 ug/ml by resazurin microplate assay; type: functional, cell-based
How it was run: (§2)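 Single-concentration test at 50 µg/mL (119 µM) by resazurin microplate assay on human KB (oral epidermoid carcinoma) or MCF-7 (breast cancer) cells, with doxorubicin hydrochloride as the reference standard.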

KB [5] = assay: Cytotoxicity against human KB cells at 50 ug/ml by resazurin microplate assay; type: functional, cell-based; how it was run: as §2
Vero = assay: Cytotoxicity against african freen monkey Vero cells by green fluorescent protein microplate assay; settings: Chlorocebus sabaeus

Row | Structure (SMILES) | Activity (NCI-H187) | Activity (MCF7 [2]) | IC50 (Plasmodium falciparum) | IC50 (NCI-H187) | IC50 (KB [1]) | further results
1 | CCC(/C=C/C=C/C=C/C(=O)c1c(O)c([C@]2(O)CC[C@@H](O)CC2)c[nH]c1=O)CO (stereo not given in full) | inactive | inactive |  |  |  | Activity (KB [1]): inactive
2 | C[C@H]1[C@@H](O)O[C@@H]2O[C@@]3(C)CC[C@H]4[C@H](C)CC[C@@H]1[C@@]24OO3 [ARTENIMOL] |  |  | 0.004 µM |  |  | 
3 | COc1cccc2c1C(=O)c1c(O)c3c(c(O)c1C2=O)C[C@@](O)(C(=O)CO)C[C@@H]3O[C@H]1C[C@H](N)[C@H](O)[C@H](C)O1 [DOXORUBICIN] |  |  |  | 0.098 µM | 0.37 µM | 
4 | CCC(/C=C/C=C/C=C/C(=O)c1c(O)c([C@]2(O)CC[C@@H](O)CC2)cn(O)c1=O)CO (stereo not given in full) [TORRUBIELLONE A] |  |  | 8.1 µM | 69 µM |  | Activity [3]: inactive; Activity (MCF7 [4]): inactive; Activity (KB [5]): inactive; IC50 (Vero): 87 µM
5 | CCC(/C=C/C=C/C=C/C(O)=C1\C(=O)NC(Cc2ccc(O)cc2)C1=O)CO (stereo not given) [TORRUBIELLONE D] | inactive | inactive |  |  | 44 µM | 
